Test results reported in PMC2933382 (Biochemistry, 2010).
Like-named read-outs stand apart in the source and are kept apart here.

Assays:
[1] = biological target: T1, AeSCP-2 (Aedes aegypti, UniProt Q86PR3); test: Initial ligand competition assay; assay type: binding; conditions: Fig. 1; NBD-cholesterol 1.25 µM, competitive ligand 0.005 to 5 µM
T1 sequence (Q86PR3 1-110): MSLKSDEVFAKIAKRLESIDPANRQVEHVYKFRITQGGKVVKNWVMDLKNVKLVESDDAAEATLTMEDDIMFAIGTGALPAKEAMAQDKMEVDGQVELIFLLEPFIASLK

[2] = biological target: T2, AeSCP-2 wild-type (Aedes aegypti, UniProt Q86PR3); test: NBD-cholesterol binding to recombinant AeSCP-2; conditions: wt; 0.5 µM NBD-cholesterol, protein 0.01 to 10 µM; mean (standard deviation)
T2 sequence (Q86PR3 1-110): T1 sequence (Q86PR3 1-110)

[3] = biological target: T3, AeSCP-2 Y30A mutant (Aedes aegypti, UniProt Q86PR3, Y30A); test: NBD-cholesterol binding to recombinant AeSCP-2 mutant
[4] = biological target: T4, AeSCP-2 F9W/W44F mutant (Aedes aegypti, UniProt Q86PR3, F9W/W44F); test: as above
[5] = biological target: AeSCP-2 F105A mutant (Aedes aegypti, UniProt Q86PR3, F105A); test: as above
[6] = biological target: T5, AeSCP-2 F105W mutant (Aedes aegypti, UniProt Q86PR3, F105W); test: as above; conditions: 0.5 µM NBD-cholesterol, protein 0.01 to 10 µM, mean (standard deviation)
[7] = biological target: T6, AeSCP-2 M90L mutant (Aedes aegypti, UniProt Q86PR3, M90L); test: as above
[8] = biological target: T7, AeSCP-2 W44E mutant (Aedes aegypti, UniProt Q86PR3, W44E); test: as above
[9] = biological target: T8, AeSCP-2 F32W mutant (Aedes aegypti, UniProt Q86PR3, F32W); test: as above; conditions: 0.5 µM NBD-cholesterol, protein 0.01 to 10 µM, mean (standard deviation)
[10] = biological target: AeSCP-2 F32A mutant (Aedes aegypti, UniProt Q86PR3, F32A); test: as above
[11] = biological target: T1, AeSCP-2; conditions: read-out: IC50 (suppression of NBD-cholesterol binding); cited from earlier work
[12] = biological target: T9, wild type AeSCP-2 (Aedes aegypti, UniProt Q86PR3); assay type: binding; conditions: 50 µM SCPI; wild type AeSCP-2 at 10 µM; Fig. 6A
T9 sequence (Q86PR3 1-110): T1 sequence (Q86PR3 1-110)
Method in brief: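 Intrinsic Trp (single residue, W44) fluorescence of purified recombinant native AeSCP-2, with and without SCP-2 inhibitor. Run in 100 µL of 50 mM Tris-HCl, pH 8.0, at 25 °C. Excitation at 280 nm; emission scanned 320–390 nm. Difference spectra were made by subtracting buffer and inhibitor-alone spectra.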

[13] = system: wild type AeSCP-2 denatured in 6.5 M guanidine hydrochloride; test: Intrinsic tryptophan fluorescence, denatured protein negative control; assay type: binding, Aedes aegypti; conditions: Fig. 6B
Method in brief: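 Negative control: recombinant AeSCP-2 denatured in 6.5 M guanidine-HCl in 50 mM Tris-HCl, pH 7.4, scanned with and without inhibitor. Excitation at 280 nm; emission read 320–390 nm. Buffer and inhibitor-alone spectra were subtracted to give difference spectra.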

[14] = biological target: T4, AeSCP-2 F9W/W44F mutant; assay type: binding; conditions: Fig. 6C
[15] = biological target: T6, AeSCP-2 M90L mutant; assay type: binding; conditions: Fig. 6D
[16] = system: Aag-2 cells; assay type: cell-based, Aedes aegypti; conditions: for Incorporation of [3H]cholesterol: Fig. 4; for Incorporation of [3H]palmitic acid: Fig. 5
[17] = biological target: T9, wild type AeSCP-2; test: Ligand competition assay with NBD-cholesterol; assay type: binding
[18] = biological target: T3, AeSCP-2 Y30A mutant; test: Ligand competition assay with NBD-cholesterol; assay type: binding
[19] = biological target: T8, AeSCP-2 F32W mutant; test: Ligand competition assay with NBD-cholesterol; assay type: binding
[20] = biological target: AeSCP-2 W44A mutant (Aedes aegypti, UniProt Q86PR3, W44A); test: Ligand competition assay with NBD-cholesterol; assay type: binding
[21] = biological target: T5, AeSCP-2 F105W mutant; test: Ligand competition assay with NBD-cholesterol; assay type: binding
[22] = biological target: recombinant AeSCP-2; conditions: radiolabelled cholesterol; cited from earlier work
[23] = within the lipid bilayer; cited from earlier work
[24] = biological target: T7, AeSCP-2 W44E mutant; test: Ligand competition assay with NBD-cholesterol; assay type: binding
[25] = biological target: T6, AeSCP-2 M90L mutant; test: Ligand competition assay with NBD-cholesterol; assay type: binding

In the case of `CC(C)CCC[C@@H](C)[C@H]1CC[C@H]2C3=CC=C4C[C@@H](O)CC[C@]4(C)[C@H]3CC[C@]12C` [7-dehydrocholesterol], the “Competition with NBD-cholesterol for binding to AeSCP-2” value (shortened to “Competition with NBD-cholesterol”) [1] is reported as “did not appear to compete”.
For `C[C@H](CNc1ccc([N+](=O)[O-])c2nonc12)[C@H]1CC[C@H]2[C@@H]3CC=C4C[C@@H](O)CC[C@]4(C)[C@H]3CC[C@]12C` [NBD-cholesterol, 22-(N-(7-nitrobenz-2-oxa-1,3-diazol-4-yl)amino)-23,24-bisnor-5-cholen-3β-o], the Kd [2] was 340 nM, the “Fold of Kd change” value ([3]; Y30A vs. wt) was 0.73 and the Kd ([3]; Y30A, 0.5 µM NBD-cholesterol, protein 0.01 to 10 µM, mean (standard deviation)) was 250 nM. For the same molecule, the “Fold of Kd change” value ([4]; F9W/W44F vs. wt) was 2.68, the Kd ([4]; F9W/W44F, 0.5 µM NBD-cholesterol, protein 0.01 to 10 µM, mean (standard deviation)) was 910 nM and the “Fold of Kd change” value ([5]; F105A vs. wt) was 3.38. For the same molecule, the Kd ([5]; F105A, 0.5 µM NBD-cholesterol, protein 0.01 to 10 µM, mean (standard deviation)) was 1150 nM, the Kd [6] was 1320 nM and the “Fold of Kd change” value ([7]; M90L vs. wt) was 8.09. The Kd ([7]; M90L, 0.5 µM NBD-cholesterol, protein 0.01 to 10 µM, mean (standard deviation)) was 2750 nM, the “Fold of Kd change” value ([8]; W44E vs. wt) was 12.35 and the Kd ([8]; W44E, 0.5 µM NBD-cholesterol, protein 0.01 to 10 µM, mean (standard deviation)) was 4200 nM. For the same molecule, the Kd [9] was 4940 nM, the “Fold of Kd change” value ([10]; F32A vs. wt) was 18.71 and the Kd ([10]; F32A, 0.5 µM NBD-cholesterol, protein 0.01 to 10 µM, mean (standard deviation)) was 6360 nM.
In the case of `Br.CC(=O)Nc1ccc(Nc2nc(-c3ccc(Cl)c(Cl)c3)cs2)cc1` [SCPI-1, N-4-{[4-(3,4-dichlorophenyl)-1,3-thiazol-2-yl]amino}phenyl)aetamide hydrobromide], the IC50 [11] is listed as under 400 nM.
With `Br.CC(=O)Nc1ccc(Nc2nc(-c3ccc(Cl)c(Cl)c3)cs2)cc1` [SCPI-1] the “Effect on tryptophan intrinsic fluorescence signal” value [12] was “significant decrease”, the “Quenching of tryptophan intrinsic fluorescence, denatured protein” value [13] was “no significant quenching” and the “Effect on tryptophan intrinsic fluorescence” value [14] was “still quenched”. For the same molecule, the “Effect on tryptophan intrinsic fluorescence” value [15] was “still quenched”.
With `COc1cccc(-n2sc3c(c2=S)-c2cc(Cl)ccc2NC3(C)C)c1` [SCPI-2, 8-chloro-2-(3-methoxyphenyl)-4,4-dimethyl-4,5-dihydroisothiazol[5,4-c]quinoline-1(2H)-thione] the “Effect on tryptophan intrinsic fluorescence signal” value [12] was “significant decrease”, the “Quenching of tryptophan intrinsic fluorescence, denatured protein” value [13] was “no significant quenching” and the “Effect on tryptophan intrinsic fluorescence” value [14] was “did not affect”. For the same molecule, the “Effect on tryptophan intrinsic fluorescence” value [15] was “did not affect” and the IC50 [11] was under 400 nM.
For `[3H]C1C([3H])[C@@]2(C)C(=CC[C@H]3[C@@H]4CC[C@H]([C@H](C)CCCC(C)C)[C@@]4(C)CC[C@@H]32)C[C@H]1O` (stereo partly shown) [[^3H]cholesterol, [1,2-^3H (N)]-cholesterol], the “Incorporation of [3H]cholesterol” value ([16]; cells over-expressing AeSCP-2 mutants F32A, W44E, M90L, and F105A) was “did not increase” and the “Incorporation of [3H]cholesterol” value ([16]; cells over-expressing wild type AeSCP-2 vs. empty vector) was “increased significantly”.
For `[3H]C(CCCCCC)C([3H])CCCCCCCC(=O)O` (stereo not shown) [[^3H]palmitic acid, [9,10-^3H]-palmitic acid], the “Incorporation of [3H]palmitic acid” value ([16]; cells transfected with either empty or AeSCP-2 wild type expression vectors) was “no increase” and the “Incorporation of [3H]palmitic acid” value ([16]; over-expression of AeSCP-2 mutants) was “did not affect”.
In the case of `CC(C)CCC[C@@H](C)[C@H]1CC[C@H]2[C@@H]3CC=C4C[C@@H](O)CC[C@]4(C)[C@H]3CC[C@]12C` [cholesterol], the EC50 [17] is reported as 211 nM, the EC50 [18] is reported as 282 nM and the EC50 [19] is reported as 447 nM. For the same molecule, the EC50 [20] was 72 nM, the EC50 [21] was 474 nM and the “Competition with NBD-cholesterol” value [1] was “competed with the NBD-cholesterol for binding to AeSCP-2 in a dose-dependent fashion”. For the same molecule, the “Effect on tryptophan intrinsic fluorescence signal” value [12] was “does not produce a quenching”, the Kd [22] was 10 nM and the “flip-flop rate t1/2” value [23] was 1 to 2 min.
For `CCCCCCCCCCCCCCCC(=O)O` [palmitic acid], the EC50 [17] was 348 nM, the EC50 [18] was 100 nM and the EC50 [19] was 398 nM. It also gave an EC50 [20] of 127 nM, an EC50 [24] of 75 nM and an EC50 [25] of 127 nM. For the same molecule, the EC50 [21] was 175 nM and the “Competition with NBD-cholesterol” value [1] was “also competed with NBD-cholesterol for binding to AeSCP-2”.
In the case of `CC[C@H](CC[C@@H](C)[C@H]1CC[C@H]2[C@@H]3CC=C4C[C@@H](O)CC[C@]4(C)[C@H]3CC[C@]12C)C(C)C` [β-sitosterol], the EC50 [17] is reported as 142 nM, the EC50 [18] is reported as 96 nM and the EC50 [19] is reported as 61 nM. It also gave an EC50 [20] of 112 nM, an EC50 [24] of 42 nM and an EC50 [25] of 46 nM. The EC50 [21] was 83 nM and the “Competition with NBD-cholesterol” value [1] was “also competed with NBD-cholesterol for binding to AeSCP-2”.
